This note sets out measurements from ChEMBL document CHEMBL4017532, “Multifunctional Hybrid Compounds Derived from 2-(2,5-Dioxopyrrolidin-1-yl)-3-methoxypropanamides with Anticonvulsant and Antinociceptive Properties” (J Med Chem, 2017).

Activity calls are given as the source filed them.

The subject of assay [1] is Mus musculus. Put plainly: Antinociceptive activity in Albino Swiss CD-1 mouse assessed as inhibition of capsaicin-induced nociception by measuring time spent licking injected paw administered ip 30 mins mins prior to capsaicin challenge measured for 5 mins. It is filed as functional, organism-based. The method, boiled down:
(§1)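 Mice (male CD-1, 18–25 g) were pretreated ip 30 min before intraplantar capsaicin. Doses were 25, 50 or 100 mg/kg, or 100, 150 or 200 mg/kg for the reference. Vehicle was 1% Tween 80 at 10 mL/kg. Duration of nociceptive response was scored over 5 min after injection. Data are mean ± SEM of 8–10 mice, by one-way ANOVA with Dunnett's test against vehicle.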

In assay [2] the test system is Mus musculus. Put plainly: Anticonvulsant activity in ip dosed Albino Swiss CD-1 mouse assessed as inhibition of pentylenetetrazole-induced seizures administered up to 2 hrs prior to PTZ induction measured at time to peak effect. The assay is classed as functional. The following applies: Swiss CD-1, ip.
Assay [3] concerns Mus musculus. Put plainly: Anticonvulsant activity in Albino Swiss CD-1 mouse assessed as protection against maximal electroshock-induced seizures by measuring time to peak effect at 100 mg/kg, ip pretreated up to 2 hrs followed by 50 Hz current induction for […]. The assay is classed as functional. For orientation: In the maximal electroshock model the usual endpoint is tonic extension of the hind limbs.

In assay [4] the test system is Mus musculus. In words: Anticonvulsant activity in Albino Swiss CD-1 mouse assessed as inhibition of pentylenetetrazole-induced seizures by measuring time to peak effect at 100 mg/kg, ip administered up to 2 hrs prior to PTZ induction measured for 30 mins. The assay is classed as functional.
The species entered for assay [5] is Mus musculus. Put plainly: Potency index, ratio of valproic acid ED50 to compound ED50 for protection against pentylenetetrazole-induced seizures in Albino Swiss CD-1 mouse. The assay is classed as functional.
The test system of assay [6] is Mus musculus. In words: Protection index, ratio of TD50 for neurotoxicity in ip dosed Albino Swiss CD-1 mouse to ED50 for ip dosed maximal electroshock induced seizure Albino Swiss CD-1 mouse. The method, boiled down:
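Acute neurological toxicity after ip dosing (1% Tween 80 suspension) was assessed in the mouse chimney test. TD50 with 95% confidence limits was derived by probit analysis. Protective index is TD50 from the chimney test divided by ED50 from the MES, scPTZ or 6 Hz test.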

Assay [7] relates to Mus musculus. Put plainly: Antinociceptive activity in Albino Swiss CD-1 mouse assessed as inhibition of formalin-induced neurogenic pain response administered ip 30 mins before formalin injection measured up to 5 mins. It is filed as functional. The following applies: Swiss CD-1, ip. The method, boiled down:
(§2)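 Male CD-1 mice were given test agents ip 30 min before subcutaneous intraplantar formalin. Doses were 12.5, 25 or 50 mg/kg, or 100, 150 or 200 mg/kg for the reference. Vehicle was 1% Tween 80 at 10 mL/kg. Paw licking time was recorded in phase I (0–5 min) and phase II (15–30 min). Data are mean ± SEM of 8–10 mice, by Dunnett's test. ED50 was obtained by log-probit analysis with 95% confidence limits.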

Assay [8] relates to Mus musculus. Put plainly: Antinociceptive activity in Albino Swiss CD-1 mouse assessed as inhibition of formalin-induced inflammatory pain response administered ip 30 mins before formalin injection measured after 15 to 30 mins. It is filed as functional. The following applies: Swiss CD-1, ip. The method, boiled down:
as §2

The test system of assay [9] is Mus musculus. In words: Antinociceptive activity in Albino Swiss CD-1 mouse assessed as inhibition of capsaicin-induced nociception by measuring time spent licking injected paw at 50 mg/kg, ip administered 30 mins mins prior to capsaicin challenge measured for 5 mins relative to control. To be noted: Swiss CD-1, ip. It is filed as functional. The method, boiled down: as §1

For assay [10], the system named is Mus musculus. Put plainly: Antiallodynic activity in oxaliplatin-induced Albino Swiss CD-1 mouse model of peripheral neuropathy assessed as elevation in pain sensitivity threshold at 25 mg/kg, ip administered 30 mins prior to oxaliplatin challenge relative to control. It is filed as functional. The method, boiled down: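 Male CD-1 mice, 18–25 g, that had developed oxaliplatin-induced tactile allodynia were dosed ip 30 min before testing. Doses were 25, 50 or 100 mg/kg, or 50, 100 or 150 mg/kg for the reference. Vehicle was 1% aqueous Tween 80. Paw-withdrawal force was measured by von Frey filaments. Data are mean ± SEM, analysed by repeated-measures ANOVA with Dunnett's test against oxaliplatin plus vehicle mice.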

The species entered for assay [11] is Rattus norvegicus. Put plainly: Displacement of [3H]-batrachotoxinin from sodium channel site 2 in rat cerebral cortex at 100 uM after 60 mins by liquid scintillation spectroscopic method. The method, boiled down: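 Run commercially by an outside contract lab, with the compound tested at 100 μM. The read-out was percent inhibition of binding of the radiolabelled ligand, reported as compound binding.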

The species named for assay [12] is Rattus norvegicus. Put plainly: Displacement of [3H]diltiazem from L-type calcium channel diltiazem binding site in rat cerebral cortical membranes at 100 uM after 60 mins. The assay is classed as cell membranes. The method, boiled down:
(§3)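 Radioligand binding was run as a contract service. Percent inhibition of specific labelled-ligand binding was measured at 100 μM test compound, or 200 μM for hERG.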

For assay [13], the species on record is Rattus norvegicus. Put plainly: Displacement of [3H]nitrendipine from L-type calcium channel dihydropyridine binding site in rat cerebral cortex at 100 uM by liquid scintillation spectrometry. The method, boiled down: as §3
In general terms: Displacement assays read how much labelled ligand stays bound in the presence of the test substance.

By ED50 is commonly meant the dose at which the effect has come halfway, by size or by number of responders. In general, inhibition in vivo refers to the share of the control response that was lost under treatment. Take `COCC(C(=O)N1CCN(c2ccc(C(F)(F)F)cc2)CC1)N1C(=O)CCC1=O` (stereo not drawn): in the assay with Mus musculus [1], the inhibition result was “Dose-dependent effect”. The ED50 in the assay with Mus musculus [2] is 123 mg/kg; in the assay with Mus musculus [7] it was 26 mg/kg; with Mus musculus [8], 5.1 mg/kg. Moreover, the values for the Time with Mus musculus [3] and in the assay with Mus musculus [4] were 0.25 to 1 h and 0.5 h, respectively. Also, the “Ratio ED50” value in the assay filed under Mus musculus [5] came to 2. For the same molecule, the “Ratio TD50/ED50” value with Mus musculus [6] is recorded as 1.9 - 2.5. Further, the inhibition in vivo at 50 mg/kg in the assay on Mus musculus [9] is 32.7%. Further, in the assay with Mus musculus [10], the Activity stood at 112.6%. For the same molecule, the inhibition entry in the assay listed under Rattus norvegicus [11], in the assay filed under Rattus norvegicus [12] and in the assay listed under Rattus norvegicus [13] was “inactive” in each case.
